Series [1] is described as follows: Ratio of fCmax in portal vein of patient with chronic noncirrhotic HCV infection at 140 mg to IC50 for OATP1B3 (unknown origin) expressed in HEK293 cells. Also noted: species or system Homo sapiens.
A short description of series [2]: Inhibition of OATP-mediated [3H]rosuvastatin uptake in sandwich-cultured human hepatocytes at 100 uM after 8 days by beta-counting. Type of series: ADME, cell-based, Hepatocyte. A digest of the protocol:
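Hepatocytes were overlaid with Matrigel (0.25 mg/ml) on day 1 and cultured to day 8 in ITS/0.1 µM dexamethasone medium, changed daily. Uptake of [3H]-E2 17G (1 µM, 1 min) or [3H]-rosuvastatin (0.5 µM, 1.5 min) was run at 37°C in HBSS with compound or vehicle. The BSP (100 µM) accumulation was subtracted, and the OATP-mediated uptake was expressed as % vehicle, normalized to BCA protein and corrected with cell-free wells.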

Series [3] in a line: Ratio of fCmax in portal vein of patient with chronic noncirrhotic HCV infection at 700 mg to IC50 for OATP1B1 (unknown origin) expressed in HEK293 cells. Also on record: species or system Homo sapiens.
Series [4] is described as follows: Ratio of fCmax in portal vein of patient with chronic noncirrhotic HCV infection at 700 mg to IC50 for OATP2B1 (unknown origin) expressed in HEK293 cells. Also on record: species or system Homo sapiens.
For series [5], the target named is T1, Solute carrier organic anion transporter family member 1B1 (Homo sapiens, UniProt Q9Y6L6).
T1 sequence (Q9Y6L6 whole entry): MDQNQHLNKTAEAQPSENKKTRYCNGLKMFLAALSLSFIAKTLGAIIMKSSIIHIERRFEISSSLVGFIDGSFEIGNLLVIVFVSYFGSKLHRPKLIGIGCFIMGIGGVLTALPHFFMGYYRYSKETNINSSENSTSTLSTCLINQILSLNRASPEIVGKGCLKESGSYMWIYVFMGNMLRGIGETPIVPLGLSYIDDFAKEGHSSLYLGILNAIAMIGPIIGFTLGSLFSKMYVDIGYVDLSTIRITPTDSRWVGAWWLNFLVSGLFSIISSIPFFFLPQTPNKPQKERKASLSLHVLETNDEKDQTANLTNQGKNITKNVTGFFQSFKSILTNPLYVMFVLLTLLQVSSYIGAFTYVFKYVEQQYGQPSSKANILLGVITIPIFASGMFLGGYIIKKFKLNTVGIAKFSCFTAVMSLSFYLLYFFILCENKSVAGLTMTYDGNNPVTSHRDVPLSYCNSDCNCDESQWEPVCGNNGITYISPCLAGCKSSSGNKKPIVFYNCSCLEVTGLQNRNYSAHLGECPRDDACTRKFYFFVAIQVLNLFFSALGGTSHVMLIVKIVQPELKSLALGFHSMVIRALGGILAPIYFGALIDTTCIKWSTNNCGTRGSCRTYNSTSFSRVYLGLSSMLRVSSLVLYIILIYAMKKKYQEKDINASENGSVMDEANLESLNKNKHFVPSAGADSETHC
In words: Inhibition of OATP1B1 (unknown origin) expressed in HEK293 cells assessed as reduction of [3H]estradiol-17beta-glucuronide uptake at 10 uM after 3 mins by beta-counting. Type of series: ADME, cell-based. To be noted: hek293, 0.05 h. A digest of the protocol:
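Confluent cells were washed in PBS, then given 1 µM [3H]-E2 17G (OATP1B1, OATP1B3 HEK293) or 1 µM [3H]-E1S (OATP2B1 MDCKII) with 10 µM compound in HBSS pH 7.4 for 3 min at 37°C. Uptake into mock or parental cells was subtracted after protein normalization. Results are % vehicle, mean ± SD of at least three experiments in triplicate.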

Series [6] can be described thus: Cmax in patient with chronic noncirrhotic HCV infection at 700 mg. Also on record: dose 700 mg. The note with it: human, in vivo. The series is classed as ADME, organism-based.
In series [7] the target is T2, Solute carrier organic anion transporter family member 2B1 (Homo sapiens, UniProt O94956).
T2 sequence (O94956 whole entry): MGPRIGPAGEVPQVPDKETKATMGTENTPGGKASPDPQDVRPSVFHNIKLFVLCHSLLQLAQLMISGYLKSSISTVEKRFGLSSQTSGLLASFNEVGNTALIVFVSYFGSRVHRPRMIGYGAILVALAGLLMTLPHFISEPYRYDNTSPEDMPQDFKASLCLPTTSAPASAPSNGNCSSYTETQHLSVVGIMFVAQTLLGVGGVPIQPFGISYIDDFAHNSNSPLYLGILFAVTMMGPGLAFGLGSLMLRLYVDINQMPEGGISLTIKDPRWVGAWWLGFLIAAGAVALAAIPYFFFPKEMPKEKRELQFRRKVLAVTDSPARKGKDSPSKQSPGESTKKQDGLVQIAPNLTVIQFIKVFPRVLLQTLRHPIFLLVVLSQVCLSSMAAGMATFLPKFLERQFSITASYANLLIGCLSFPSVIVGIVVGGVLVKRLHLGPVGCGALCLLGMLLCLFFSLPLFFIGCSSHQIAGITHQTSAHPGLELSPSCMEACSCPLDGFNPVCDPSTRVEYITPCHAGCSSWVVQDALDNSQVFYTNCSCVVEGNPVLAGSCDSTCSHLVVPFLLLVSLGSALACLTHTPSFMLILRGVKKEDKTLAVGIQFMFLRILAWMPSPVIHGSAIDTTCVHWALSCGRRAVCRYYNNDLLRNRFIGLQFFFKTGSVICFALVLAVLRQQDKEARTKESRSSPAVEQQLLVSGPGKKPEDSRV
Put plainly: Inhibition of OATP2B1 (unknown origin) expressed in MDCK2 cells assessed as reduction of [3H]estrone-3-sulfate uptake after 3 mins by beta-counting in presence of OATP inhibitor BSP. The series is classed as ADME, cell-based. To be noted: mdck-ii, 0.05 h.

A short description of series [8]: fCmax in portal vein of patient with chronic noncirrhotic HCV infection at 140 mg. Type of series: ADME. The note with it: human.
For series [9], the target named is T1, Solute carrier organic anion transporter family member 1B1. In words: Inhibition of OATP1B1 (unknown origin) expressed in HEK293 cells assessed as reduction of [3H]estradiol-17beta-glucuronide uptake after 3 mins by beta-counting. Type of series: ADME, cell-based. A digest of the protocol:
(§1)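 Transfected HEK293 (G418) or MDCKII (hygromycin B) cells were co-incubated with 0-100 µM compound and [3H]-E2 17G (1 µM, 0.25 µCi/ml; OATP1B1, OATP1B3) or [3H]-E1S (1 µM; OATP2B1) in HBSS pH 7.4, 3 min at 37°C. OATP-negative uptake was subtracted, and results expressed as % vehicle. Two experiments were run in duplicate. IC50 came from non-linear dose-response fits.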

Series [10] is described as follows: fCmax in portal vein of patient with chronic noncirrhotic HCV infection at 700 mg. The series is classed as ADME. The note with it: human.
Series [11] addresses T2, Solute carrier organic anion transporter family member 2B1. Put plainly: Inhibition of OATP2B1 (unknown origin) expressed in MDCK2 cells assessed as reduction of [3H]estrone-3-sulfate uptake after 3 mins by beta-counting. The series is classed as ADME, cell-based, MDCK-II. A digest of the protocol: as §1
The nature of series [12]: Inhibition of OATP-mediated [3H]estradiol-17beta-glucuronide uptake in sandwich-cultured human hepatocytes at 100 uM after 1 day by beta-counting. Type of series: ADME, cell-based, Hepatocyte. The method, boiled down:
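Day-1 human hepatocytes (seeded 350,000 cells/well, medium changed after 1 h) rinsed in HBSS at 37°C. Co-incubated with [3H]-E2 17G (1 µM, 1 min) or [3H]-rosuvastatin (0.5 µM, 1.5 min) plus compound or vehicle. Cells were washed in ice-cold HBSS, lysed in 0.5% Triton X-100, and counted by scintillation. Non-OATP accumulation (100 µM BSP) was subtracted. Results are % vehicle, protein-normalized, as mean ± SEM of three experiments in triplicate.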

As to `COc1cc([C@H]2Oc3cc([C@H]4Oc5cc(O)cc(O)c5C(=O)[C@@H]4O)ccc3O[C@@H]2CO)ccc1O` [SILYBIN A], the Ratio in [1] was 0.01; in series [3], 0.02; in series [4], 0.05. Besides, the “inhibition (INH)” value in series [2] is “Active”; in [5], “Active”; in series [7] it was “Not Active”; in series [12], “Active”. The same compound came in with a Cmax in [6] of 580 ng/mL. In addition, the figures for the fCmax in series [8] and in [10] were 0.04 µM and 0.22 µM, respectively. For the same compound, the half-inhibitory concentration (IC50) amounted to 9.7 µM in [9] and 4.5 µM in series [11].
On to `COc1cc([C@@H]2Oc3cc([C@H]4Oc5cc(O)cc(O)c5C(=O)[C@@H]4O)ccc3O[C@H]2CO)ccc1O` [SILYBIN B], for which the results for the Ratio in series [1], in [3] and in series [4] were 0.03, 0.08 and 0.88, respectively. Further, the “inhibition (INH)” value in series [2] is “Active”; in series [5], “Active”; in series [7] it was “Not Active”; in [12], “Active”. Further, the peak level in [6] (Cmax) was 220 ng/mL. For the same compound, the fCmax in series [8] stood at 0.13 µM; in series [10] it was 0.7 µM. The 50% inhibitory concentration (IC50) in series [9] stood at 8.5 µM; in series [11], 0.8 µM.

The term Cmax denotes the highest concentration seen after dosing. The IC50 is the midpoint of a concentration-inhibition curve.
